Laboratory results as given in ChEMBL document CHEMBL3739300, “Chemical Constituents from the Fruiting Bodies of Hexagonia apiaria and Their Anti-inflammatory Activity” (J Nat Prod, 2015).
Active and inactive are the calls of the source. The calls are words filed in the database; no cut-off is given here.

Legend:
Format in all cases: functional, cell-based
[1] = Antiinflammatory activity in human neutrophils assessed as inhibition of FMLP/CB-induced superoxide anion generation by spectrophotometry; conditions: Neutrophil
Procedure, shortened: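 Neutrophils from healthy donors (20−30 y) isolated by dextran sedimentation, Ficoll (1.077 g/mL) centrifugation and hypotonic lysis, kept in Ca2+-free HBSS pH 7.4 at 4 °C. Cells (6 × 10^5/mL) with 0.5 mg/mL ferricytochrome c and 1 mM Ca2+, 37 °C 2 min, drug or 0.1% DMSO 5 min. Stimulated with 100 nM FMLP after 1 μg/mL cytochalasin B, 3 min. SOD-inhibitable (100 U/mL) absorbance at 550 nm; IC50, n = 3−4.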

Neutrophil = test: (§1) Antiinflammatory activity in human neutrophils assessed as inhibition of FMLP/CB-induced elastase release
Procedure, shortened: (§2)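 Donor neutrophils (isolated by dextran, Ficoll, hypotonic lysis; Ca2+-free HBSS pH 7.4) at 6 × 10^5/mL with 100 μM MeO-Suc-Ala-Ala-Pro-Val-p-nitroanilide. Equilibrated 37 °C 2 min, drug or 0.1% DMSO vehicle 5 min, then activated with 100 nM FMLP plus 0.5 μg/mL cytochalasin B. Absorbance at 405 nm monitored continuously; percent of FMLP/CB-activated drug-free control; IC50, n = 3−4.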

[2] = as §1; conditions: Neutrophil; procedure, shortened: as §2

Row | IC50 [1] | IC50 [2] | SMILES | inhibition (Neutrophil)
1 | > 10 µM | – | CC1=C(C)C2(C[C@@H](C)[C@H]3[C@@H](C[C@@]4(C)C5=C(CC[C@]34C)[C@@]3(C)CC[C@@H](O)[C@@](C)(C=O)[C@@H]3CC5)O2)OC1=O (some centres not stated) | inactive
2 | 1.9 µM | 4.3 µM | CC1=C(C)C2(C[C@@H](C)[C@H]3[C@@H](C[C@@]4(C)C5=C(CC[C@]34C)[C@@]3(C)CC[C@@H](OC(=O)CC(=O)O)C(C)(C)[C@@H]3CC5)O2)OC1=O (some centres not stated) | –
3 | > 10 µM | – | CC1=C(C)C2(C[C@@H](C)[C@H]3[C@@H](C[C@@]4(C)C5=C(CC[C@]34C)[C@@]3(C)CC[C@@H](O)C(C)(C)[C@@H]3CC5)O2)OC1=O (some centres not stated) | inactive
4 | 6 µM | > 10 µM | C=C(CC[C@@H](C(=O)O)[C@H]1CC[C@@]2(C)C3=C(CC[C@]12C)[C@@]1(C)C[C@H](O)[C@H](O)C(C)(C)[C@@H]1CC3)C(C)C | –
5 | 0.4 µM | 1.5 µM | O=c1cc(N2CCOCC2)oc2c(-c3ccccc3)cccc12 [LY-294002] | –
6 | > 10 µM | – | COC(=O)CC(=O)O[C@@H]1CC[C@]2(C)C3=C(CC[C@H]2C1(C)C)[C@]1(C)C[C@H]2OC4(C[C@@H](C)[C@@H]2[C@@]1(C)CC3)OC(=O)C(C)=C4C (some centres not stated) | inactive
